Results reported in PMC9179932 (Nature chemical biology, 2022).
pIC50: −log10 of the molar value. Like-named read-outs stand apart in the source and are kept apart here. Values belong to the molecule of their own block, whether it stands above or below them. Peptide text beside a SMILES is read from it.

Key:
MV4;11 cells [1] = test: MV4; assay type: cell-based; conditions: 1 mM; for pyroptosis in PEPD−/− knockout cells / activity in control cells: 14 h; for lytic cell death / cytotoxicity in MV4;11 cells: PI uptake, CTG, CTF
NLRP1–DPP9 interaction = NLRP1–DPP9 interaction (Homo sapiens, UniProt Q86TI2); test: DPP9 displacement from FLAG-NLRP1 on anti-FLAG beads; assay type: binding; conditions: VbP 10 μM; VP dipeptide 0.5, 5 mM; CQ31, CQ04 10 μM
NLRP1–DPP9 interaction, sequence (Q86TI2 whole entry): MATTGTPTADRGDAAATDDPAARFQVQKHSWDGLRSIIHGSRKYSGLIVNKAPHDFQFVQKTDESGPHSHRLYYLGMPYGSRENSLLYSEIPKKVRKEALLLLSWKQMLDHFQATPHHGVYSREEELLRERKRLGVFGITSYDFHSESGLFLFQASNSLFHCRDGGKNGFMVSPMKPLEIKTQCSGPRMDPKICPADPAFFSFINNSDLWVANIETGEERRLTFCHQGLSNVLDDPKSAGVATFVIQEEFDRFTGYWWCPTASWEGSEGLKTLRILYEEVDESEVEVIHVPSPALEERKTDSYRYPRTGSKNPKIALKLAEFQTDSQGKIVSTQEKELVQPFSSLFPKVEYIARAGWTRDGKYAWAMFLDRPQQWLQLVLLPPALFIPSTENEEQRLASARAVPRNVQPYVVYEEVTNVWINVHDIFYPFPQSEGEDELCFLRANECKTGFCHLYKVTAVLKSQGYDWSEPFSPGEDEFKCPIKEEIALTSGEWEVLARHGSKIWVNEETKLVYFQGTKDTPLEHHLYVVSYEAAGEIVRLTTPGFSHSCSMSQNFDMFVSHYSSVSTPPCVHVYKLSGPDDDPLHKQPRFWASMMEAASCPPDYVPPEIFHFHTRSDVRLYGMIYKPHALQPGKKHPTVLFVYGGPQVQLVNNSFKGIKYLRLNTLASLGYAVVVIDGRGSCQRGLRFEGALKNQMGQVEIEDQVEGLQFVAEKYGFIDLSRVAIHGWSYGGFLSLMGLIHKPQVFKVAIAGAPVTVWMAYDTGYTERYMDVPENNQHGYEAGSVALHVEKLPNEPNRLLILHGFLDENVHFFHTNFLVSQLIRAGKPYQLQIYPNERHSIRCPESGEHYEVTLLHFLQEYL

recombinant DPP9 = recombinant DPP9 (Homo sapiens, UniProt Q86TI2); test: AP-AMC-based DPP9 substrate assay; assay type: biochemical; conditions: for effect of esterification on DPP9 inhibition: methyl ester vs free dipeptide
recombinant DPP9, sequence (Q86TI2 whole entry, species assumed): as the sequence (Q86TI2 whole entry) above
Summary of the method: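 Recombinant DPP9 (1 nM) is dispensed into 384-well plates and test compound is added by pintool over a concentration series. Reaction starts with 25 μM AP-AMC. Cleavage is read as rising fluorescence (ex/em 380/460 nm) at 25 °C for 30 min.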

resting primary T cells = test: Pyroptosis in resting primary T cells; assay type: cell-based, human; conditions: for GSDMD cleavage in resting T cells: 1 mM, 18 h
Summary of the method: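 Primary resting human CD3+ T cells (>90% purity) are thawed in RPMI/10% FBS and cultured with IL-2 30 U ml−1. Cells are treated with 1 mM for 18 h or 10 μM for 24 h. Analysis is by immunoblot for pyroptotic and apoptotic markers, with CTG viability after 24 h. Results are representative of two independent experiments.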

N/TERT-1 keratinocytes = test: NLRP1 inflammasome activation in N/TERT-1 keratinocytes; assay type: cell-based, human; conditions: XP-OMes 1 mM, VbP 10 μM, CQ31 10 μM, 16 h
Summary of the method: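 N/TERT-1 immortalised keratinocytes seeded at 1×10^5 cells per well in 12-well plates, grown to 70% confluence, then treated with test compound for 16 h. Supernatants assayed for LDH activity with a commercial cytotoxicity kit; inflammasome readouts such as IL-18 processing assessed by immunoblotting.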

MV4;11 cells [2] = test: MV4; assay type: cell-based, human; conditions: for LDH release and GSDMD cleavage / effect on CQ31-induced cell death: WT MV4;11; for LDH release and GSDMD cleavage: XP-OMes 1 mM, VbP 2 μM, 14 h; for PI uptake, GSDMD cleavage and LDH release in knockout cells: CASP1−/− and CARD8−/− MV4;11; for LDH release and GSDMD cleavage in PEPD−/− vs control cells: PEPD−/− MV4;11, 1 mM; for LDH release and GSDMD cleavage in PEPD−/− vs control cells / effect on CQ31-induced cell death / effect on VP-OMe- and IP-OMe-induced LDH release and GSDMD cleavage: 6 h; for effect on CQ31-induced cell death: CQ31 10 μM; for effect on CQ31-induced cell death / effect on VP-OMe- and IP-OMe-induced LDH release and GSDMD cleavage: bortezomib 1 μM, VX-765 50 μM; for effect on VP-OMe- and IP-OMe-induced LDH release and GSDMD cleavage: pretreatment
Summary of the method: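 MV4;11 cells (WT or knockouts) are plated at 5×10^5 per well. Treatments: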

J774.1 macrophages = test: Pyroptosis in J774.1 macrophages; assay type: cell-based, mouse; conditions: VbP 2 μM, 24 h
Summary of the method: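 J774.1 cells are grown in RPMI/10% FBS, plated at 5×10^5 per well and treated 24 h (VbP 2 μM). Supernatant LDH is measured relative to Triton X-100 lysis (n = 3). For the dose series, 2,000 cells per well in 384-well plates get compound by pintool. CTF fluorescence is read after 30 min, then CTG luminescence after 2 min shaking and 10 min at 25 °C (n = 6).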

RAW264.7 cells = test: Pyroptosis in RAW264.7 macrophages; assay type: cell-based, mouse; conditions: 24 h; for pyroptosis at fivefold higher concentration: 5 mM, CTF and CTG
human NLRP1 inflammasome = test: Reconstituted human NLRP1 inflammasome in HEK 293T cells; assay type: cell-based; conditions: XP-OMes 1 mM, VbP 10 μM, CQ31 10 μM, 24 h
Summary of the method: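 For ASC specks, HEK 293T cells (2.5×10^5 per well) are transfected with 10 ng FLAG-NLRP1, 5 ng V5-GFP-ASC and 985 ng RFP plasmid and allowed 24 h expression. They are treated 24 h, Hoechst-stained, and the % of cells with specks is scored by microscopy. For GSDMD cleavage, HEK 293T cells stably expressing CASP1/GSDMD get 0.02 μg NLRP1 and 0.01 μg ASC (2.0 μg total DNA), are treated 16–20 h later for 24 h, and are immunoblotted.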

THP-1 cells = test: THP-1 LDH release and GSDMD cleavage immunoblot; assay type: cell-based, human; conditions: for additional pyroptosis in DPP8/9−/− THP-1 cells: LDH release, GSDMD cleavage, CTG and CTF; for LDH release and GSDMD cleavage: WT THP-1, XP-OMes 1 mM, VbP 2 μM, 24 h; for PI uptake, GSDMD cleavage and LDH release in knockout cells: CASP1−/− and CARD8−/− THP-1
[3] = test system: VbP-sensitive cell lines, including THP-1 cells; test: Viability of VbP-sensitive AML cancer cell lines; assay type: cell-based, human; conditions: 24 h, CTG
Summary of the method: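 Cell lines grown in RPMI/10% FBS are seeded at 2,000 cells per well in 384-well plates (25 μl). Test compound is pinned in at multiple concentrations and incubated 24 h at 37 °C, 5% CO2. CellTiter-Glo is added, plates are shaken 2 min and held 10 min at 25 °C, and luminescence is read.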

SMILES: COC(=O)[C@@H]1CCCN1C(=O)[C@@H]1CCCN1 [PP-OMe] (H-Pro-Pro-OMe)
- pyroptosis in PEPD−/− knockout cells (MV4;11 cells [1]): induced pyroptosis
- activity in control cells (MV4;11 cells [1]): inactive in control cells

SMILES: CC(C)[C@H](N)C(=O)N1CCC[C@H]1C(=O)O [Val-Pro, reference compound] (H-Val-Pro-OH)
- lytic cell death / cytotoxicity in MV4;11 cells (MV4;11 cells [1]): did not induce lytic cell death
- disruption of NLRP1–DPP9 interaction (DPP9 elution) (NLRP1–DPP9 interaction): had no impact on the NLRP1 ternary complex
- pIC50 (recombinant DPP9; read-out: IC50, DPP9 inhibition, Ala-Pro-aminomethylcoumarin (AP-AMC) substrate): 4.82 to 5.00

SMILES: CC(C)[C@H](N)C(=O)N1CCC[C@H]1B(O)O [VbP, Val-boroPro, reference compound]
- pyroptosis in resting primary T cells (resting primary T cells; 10 μM, 24 h): induced pyroptosis
- NLRP1 inflammasome activation (LDH release, IL-18 cleavage and release) (N/TERT-1 keratinocytes): induced LDH release as well as IL-18 cleavage and release
- LDH release and GSDMD cleavage (MV4;11 cells [2]): induced the release of intracellular lactate dehydrogenase (LDH) and GSDMD cleavage
- activation of mNLRP1B1 (LDH release) (J774.1 macrophages): activated mouse NLRP1B allele 1
- activation of mNLRP1B1 (LDH release, GSDMD cleavage) (RAW264.7 cells; VbP 2 μM): activated mouse NLRP1B allele 1
- ASC speck formation (human NLRP1 inflammasome): triggered the formation of ASC specks
- additional pyroptosis in DPP8/9−/− THP-1 cells (THP-1 cells): did not induce any additional pyroptosis
- LDH release and GSDMD cleavage (THP-1 cells): induced the release of intracellular lactate dehydrogenase (LDH) and GSDMD cleavage

SMILES: CC[C@H](C)[C@H](N)C(=O)N1CCC[C@H]1C(=O)OC [IP-OMe] (H-Ile-Pro-OMe)
- GSDMD cleavage in resting T cells (resting primary T cells): induced GSDMD cleavage
- NLRP1 inflammasome activation (LDH release, IL-18 cleavage and release) (N/TERT-1 keratinocytes): did not induce NLRP1 inflammasome activation
- lytic cell death / cytotoxicity in MV4;11 cells (MV4;11 cells [1]): cytotoxic
- PI uptake, GSDMD cleavage and LDH release in knockout cells (MV4;11 cells [2]): lack of PI uptake, GSDMD cleavage and LDH release
- LDH release and GSDMD cleavage in PEPD−/− vs control cells (MV4;11 cells [2]): induced more LDH release and GSDMD cleavage
- LDH release and GSDMD cleavage (MV4;11 cells [2]): induced the release of intracellular lactate dehydrogenase (LDH) and GSDMD cleavage
- pyroptosis at fivefold higher concentration (RAW264.7 cells): failed to trigger pyroptosis
- effect of esterification on DPP9 inhibition (recombinant DPP9): did not impact DPP9 inhibition
- PI uptake, GSDMD cleavage and LDH release in knockout cells (THP-1 cells): lack of PI uptake, GSDMD cleavage and LDH release
- additional pyroptosis in DPP8/9−/− THP-1 cells (THP-1 cells): did not induce any additional pyroptosis
- LDH release and GSDMD cleavage (THP-1 cells): induced the release of intracellular lactate dehydrogenase (LDH) and GSDMD cleavage

SMILES: COC(=O)[C@@H]1CCCN1C(=O)[C@@H](N)C(C)C [VP-OMe] (H-Val-Pro-OMe)
- GSDMD cleavage in resting T cells (resting primary T cells): induced GSDMD cleavage
- NLRP1 inflammasome activation (LDH release, IL-18 cleavage and release) (N/TERT-1 keratinocytes): did not induce NLRP1 inflammasome activation
- lytic cell death / cytotoxicity in MV4;11 cells (MV4;11 cells [1]): cytotoxic
- PI uptake, GSDMD cleavage and LDH release in knockout cells (MV4;11 cells [2]): lack of PI uptake, GSDMD cleavage and LDH release
- LDH release and GSDMD cleavage in PEPD−/− vs control cells (MV4;11 cells [2]): induced more LDH release and GSDMD cleavage
- LDH release and GSDMD cleavage (MV4;11 cells [2]): induced the release of intracellular lactate dehydrogenase (LDH) and GSDMD cleavage
- pyroptosis at fivefold higher concentration (RAW264.7 cells): failed to trigger pyroptosis
- effect of esterification on DPP9 inhibition (recombinant DPP9): did not impact DPP9 inhibition
- concentration inducing cell death [3]: < 5 mM
- PI uptake, GSDMD cleavage and LDH release in knockout cells (THP-1 cells): lack of PI uptake, GSDMD cleavage and LDH release
- additional pyroptosis in DPP8/9−/− THP-1 cells (THP-1 cells): did not induce any additional pyroptosis
- LDH release and GSDMD cleavage (THP-1 cells): induced the release of intracellular lactate dehydrogenase (LDH) and GSDMD cleavage

SMILES: CCO[C@@H]1OC(=O)C[C@@H]1NC(=O)[C@@H]1CCCN1C(=O)[C@@H](NC(=O)c1ccc(N)c(Cl)c1)C(C)(C)C [VX-765, reference compound]
- effect on CQ31-induced cell death (MV4;11 cells [2]): blocked CQ31-induced cell death
- effect on VP-OMe- and IP-OMe-induced LDH release and GSDMD cleavage (MV4;11 cells [2]): completely blocked

SMILES: CC(C)C[C@H](NC(=O)[C@H](Cc1ccccc1)NC(=O)c1cnccn1)B(O)O [bortezomib, reference compound]
- apoptosis (PARP cleavage) (MV4;11 cells [2]): caused considerable apoptosis
- effect on CQ31-induced cell death (MV4;11 cells [2]): blocked CQ31-induced cell death
- effect on VP-OMe- and IP-OMe-induced LDH release and GSDMD cleavage (MV4;11 cells [2]): completely blocked

- pIC50 (recombinant DPP9): 4.82 to 5.00
SMILES: CCC(C)C(N)C(=O)N1CCCC1C(=O)O (stereo not drawn) [Ile-Pro, reference compound] (H-Ile-Pro-OH; configuration not given here)
- lytic cell death / cytotoxicity in MV4;11 cells (MV4;11 cells [1]): did not induce lytic cell death

SMILES: COC(=O)[C@@H]1CCCN1C(=O)[C@@H](N)CCSC [MP-OMe] (H-Met-Pro-OMe)
- pyroptosis in PEPD−/− knockout cells (MV4;11 cells [1]): induced pyroptosis
- activity in control cells (MV4;11 cells [1]): inactive in control cells

SMILES: COC(=O)[C@@H]1CCCN1C(=O)[C@@H](N)CC(C)C [LP-OMe] (H-Leu-Pro-OMe)
- pyroptosis in PEPD−/− knockout cells (MV4;11 cells [1]): induced pyroptosis
- activity in control cells (MV4;11 cells [1]): inactive in control cells
